Target: not listed separately
Assay: (§1) The compound was tested for inhibitory effect towards the pepsin hydrolysis of Horseradish peroxidase
Design: species or system plant
How it was run: (§2)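 Pepsin (10 µg ≙ 35 units, freshly prepared) was mixed with DMSO serial dilutions of inhibitor (1.00 mg/mL solution, 1:10 then 1:2 steps), with horseradish peroxidase as protein substrate. Mixtures were serially diluted 1:2 in 0.05 N HCl, and residual peroxidase was read with o-phenylenediamine/H₂O₂ in 0.2 M phosphate pH 6.5 (15 min, room temperature, OD 492 nm). Pepstatin A served as reference. IC50 was determined.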

IC50 [nM] | Structure (SMILES)
4500 | CCCCCCC(O)[C@H](CC(C)C)NC(=O)[C@@H](NC(=O)[C@@H](NC(=O)C1CC1)C(C)C)C(C)C (stereo not given in full)
31 | CC(C)CC(=O)N[C@H](C(=O)N[C@H](C(=O)N[C@@H](CC(C)C)[C@@H](O)CC(=O)N[C@@H](C)C(=O)N[C@@H](CC(C)C)[C@@H](O)CC(=O)O)C(C)C)C(C)C [PEPSTATIN]

Target: Pepsin A (Sus scrofa, UniProt P00791)
Assay: as §1
Design: species or system plant
How it was run: as §2

Chain of Pepsin A (P00791 whole entry): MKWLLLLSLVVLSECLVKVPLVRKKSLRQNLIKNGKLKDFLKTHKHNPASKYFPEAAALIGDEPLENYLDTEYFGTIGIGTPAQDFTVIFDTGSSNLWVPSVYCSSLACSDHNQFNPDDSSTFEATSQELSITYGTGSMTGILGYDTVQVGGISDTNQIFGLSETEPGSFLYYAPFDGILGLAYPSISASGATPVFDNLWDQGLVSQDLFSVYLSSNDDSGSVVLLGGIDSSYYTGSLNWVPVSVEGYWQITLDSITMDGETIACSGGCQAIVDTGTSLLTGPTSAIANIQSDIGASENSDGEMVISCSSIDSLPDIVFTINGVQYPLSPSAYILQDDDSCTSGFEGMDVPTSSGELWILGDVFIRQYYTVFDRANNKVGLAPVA

Structure (SMILES) | IC50 [nM]
CCCCCCC(O)[C@H](CC(C)C)NC(=O)[C@@H](NC(=O)[C@@H](NC(=O)CC(C)(C)C)C(C)C)C(C)C (stereo not given in full) | 1100
CCCCCCC(O)[C@H](CC(C)C)NC(=O)[C@@H](NC(=O)[C@@H](NC(=O)OC(C)(C)C)C(C)C)C(C)C (stereo not given in full) | 210
CCCCCCC(O)[C@H](CC(C)C)NC(=O)[C@@H](NC(=O)[C@@H](NC(=O)CC(C)C)C(C)C)C(C)C (stereo not given in full) | 920
CCCCCCC(O)[C@H](CC(C)C)NC(=O)[C@@H](NC(=O)[C@@H](NC(=O)C(C)C)C(C)C)C(C)C (stereo not given in full) | 3600
CCCCCCC(O)[C@H](CC(C)C)NC(=O)[C@@H](NC(=O)[C@@H](NC(=O)OC(C)C)C(C)C)C(C)C (stereo not given in full) | 1200

The next lines start with the values.

IC50 [nM] | Structure (SMILES)
730 | CCCCCCC(O)[C@H](CC(C)C)NC(=O)[C@@H](NC(=O)[C@@H](NC(=O)CCc1ccccc1)C(C)C)C(C)C (stereo not given in full)
690 | CCCCCCC(O)[C@H](CC(C)C)NC(=O)[C@@H](NC(=O)[C@@H](NC(=O)OCc1ccccc1)C(C)C)C(C)C (stereo not given in full)
3200 | CCCCCCC(O)[C@H](CC(C)C)NC(=O)[C@@H](NC(=O)[C@@H](NC(=O)CC)C(C)C)C(C)C (stereo not given in full)

Reference: ChEMBL document CHEMBL1132234, “Simplified pepstatins: synthesis and evaluation of N-terminally modified analogues” (J Med Chem, 1999)
